From ChEMBL document CHEMBL3272141, “Potential long-acting anticonvulsants. 2. Synthesis and activity of succinimides containing an alkylating group on nitrogen or at the 3 position” (J Med Chem, 1977) come the findings set out here.

The source made the active and inactive calls. No cut-off for these calls is given here.

In assay [1] the test system is Mus musculus. The experiment in a line: Anticonvulsant activity against maximal electroshock-induced seizures in Carworth Farms No.1 mouse up to 300 mg/kg. Format: functional, organism-based. More on the design: dose 300 mg/kg. A digest of the protocol:
(§1)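 Male Carworth Farms No. 1 mice were used, with the highest dose tested being 300 mg/kg.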

For assay [2], the system named is Mus musculus. The experiment in a line: Anticonvulsant activity against metrazole-induced seizures in Carworth Farms No.1 mouse up to 300 mg/kg. Format: functional, organism-based. Also noted: dose 300 mg/kg. A digest of the protocol:
as §1

In the case of `NCCN1C(=O)CC(c2ccccc2)C1=O` (stereo not drawn), the result in assay [1] and in assay [2] was inactive.
Regarding `O=C1C=CC(=O)N1CCN1C(=O)CC(c2ccccc2)C1=O` (stereo not drawn), the outcome in assay [1] and in assay [2] was inactive.
As to `O=C(CCl)NCCCN1C(=O)CC(CCCNC(=O)CCl)(c2ccccc2)C1=O` (stereo not drawn), the outcome in assay [1] and in assay [2] was inactive.
For `O=C(CCl)NCCN1C(=O)CC(c2ccccc2)C1=O` (stereo not drawn), the result in assay [1] and in assay [2] was inactive.
Turning to `O=C(O)/C=C\C(=O)NCCN1C(=O)CC(c2ccccc2)C1=O` (stereo not drawn), the result in assay [1] and in assay [2] was inactive.
`O=C1CC(c2ccccc2)C(=O)N1CCc1ccccc1` (stereo not drawn): the outcome in assay [1] and in assay [2] was inactive.
Turning to `CC(=O)Nc1ccc(CCN2C(=O)CC(c3ccccc3)C2=O)cc1` (stereo not drawn), the result in assay [1] and in assay [2] was inactive.
`O=C1CC(c2ccccc2)C(=O)N1CCc1ccc(N2C(=O)C=CC2=O)cc1` (stereo not drawn): the result in assay [1] and in assay [2] was inactive.
With `O=C(CCl)Nc1ccc(CCN2C(=O)CC(c3ccccc3)C2=O)cc1` (stereo not drawn), the result in assay [1] and in assay [2] was inactive.
As to `O=C(CCl)N1C(=O)CC(c2ccccc2)C1=O` (stereo not drawn), the result in assay [1] and in assay [2] was inactive.
With `O=C(O)/C=C\C(=O)Nc1ccc(CCN2C(=O)CC(c3ccccc3)C2=O)cc1` (stereo not drawn), the result in assay [1] and in assay [2] was inactive.
Consider `Nc1ccc(CCN2C(=O)CC(c3ccccc3)C2=O)cc1` (stereo not drawn), for which the result in assay [1] and in assay [2] was inactive.
As for `N#CCN1C(=O)CC(c2ccccc2)C1=O` (stereo not drawn), the outcome in assay [1] and in assay [2] was inactive.
In the case of `CN1C(=O)C(CCNC(=O)CCl)C(C)(c2ccccc2)C1=O` (stereo not drawn), the result in assay [1] and in assay [2] was inactive.
